Source: PubChem BioAssay (several laboratories)
RORA act: activators of orphan receptor RORA, primary screen, cell-based, luminescence | CHO-K1 Gal4-RORA LBD luciferase reporter; percent increase over mock-subtracted basal signal | activation, % at 10 µM | actives 1.5% (n = 65,000) | AID 560, 2006;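 active = activation above the mean of all tested compounds plus 3 SD, cut at about 49% in these data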;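 note: 0% = DMSO-treated RORA cells and 100% = added signal equal to DMSO minus mock-transfected cells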
M1 ag: M1 muscarinic receptor agonists, primary screen, CHO-M1 cells, Fluo-4 calcium, agonist mode. actives 3% (n = 64,000). B-score at 10 µM. Fluo-4 calcium fluorescence; stronger effect = higher value. Muscarinic acetylcholine receptor M1;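 active = fluorescence rise, raw or as B-score row- and column-corrected plate score, outside the 99.7% band of its plate's samples, either direction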
mHtt clearance: clearance of mutant huntingtin inclusions, primary screen, imaging, HeLa Exon1htt(103Q)mCFP, confocal imaging | aggregate imaging; zero = plate's median compound well | inhibition, % at 1.5 µM | actives 0.42% (n = 47,000);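 active = inhibition of aggregate fluorescence above about 70%, also judged a hit by eye on the cell image, limit read from the data, passing the limit was not always enough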;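 note: cells exposed to compound for three days before fixation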
SF-1 act: activators of human SF-1, primary screen, cell-based, CHO-K1, Gal4-SF-1 LBD, luciferase luminescence. activation, % at 10 µM. Steroidogenic factor 1 (Homo sapiens), Q13285. CHO-K1 Gal4-SF-1 LBD luciferase reporter; % increase over DMSO SF-1-specific signal. actives 1.9% (n = 65,000). AID 522, 2006;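 active = activation above the mean activation of all tested compounds plus 3 SD, cut at about 50% in these data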
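Assay system – CHO-K1 cells with Gal4–hSF-1 LBD chimera plus Gal4-driven luciferase · Quantity – 4,000 cells per well · Times – compound added 1 h post-seeding, 20 h exposure at 37 °C, 5% CO2 · Measured by – luciferase light emission · Benchmarks – DMSO and mock-transfected background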
M1 antagonist: antagonists of rat M1 muscarinic receptor; actives 3.4% (n = 64,000); CHO-M1 cells, Fluo-4 calcium, ACh EC80 antagonist mode; stronger effect = lower value; B-score at 10 µM; AID 628, 2007; Muscarinic acetylcholine receptor M1 (Rattus norvegicus), P08482;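 active = calcium fluorescence response, raw or row-and-column corrected B-score, differing from the plate sample mean either way at a set confidence level, mostly lower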
Target sequence (P08482 whole entry, looked up): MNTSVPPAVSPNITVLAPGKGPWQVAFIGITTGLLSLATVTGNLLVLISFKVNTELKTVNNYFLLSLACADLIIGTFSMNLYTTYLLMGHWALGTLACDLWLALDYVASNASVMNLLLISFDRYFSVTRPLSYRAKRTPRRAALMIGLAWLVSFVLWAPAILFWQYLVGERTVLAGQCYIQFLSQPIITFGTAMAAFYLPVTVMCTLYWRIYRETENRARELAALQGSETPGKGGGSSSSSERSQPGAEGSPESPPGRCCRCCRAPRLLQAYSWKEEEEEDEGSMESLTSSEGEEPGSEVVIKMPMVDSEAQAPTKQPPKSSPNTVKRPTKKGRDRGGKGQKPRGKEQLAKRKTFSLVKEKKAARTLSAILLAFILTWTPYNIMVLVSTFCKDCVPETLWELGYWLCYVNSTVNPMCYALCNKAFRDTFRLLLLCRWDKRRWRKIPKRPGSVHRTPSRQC
D1 allo mod: D1 CRE-luciferase signal change, two-sided – cell-based, HEK293 D1, dopamine EC30, D1 allosteric modulator project, primary screen | D(1A) dopamine receptor (Homo sapiens), P21728 | dopamine EC30 potentiation; actives deviate in either direction | B-score at 10 µM | actives 5.9% (n = 58,000);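 active = luminescence count or its row- and column-corrected plate score outside the 99.7% band of the plate's sample wells, on either side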
* hit, by the source's call. Most compounds without a hit are left out; they make up all but 11% or so of the library.

How did CCOC(=O)N1CCN(CC(O)COc2ccccc2C(C)CC)CC1 (centres undefined) do in these assays?
RORA act: 1; M1 ag: -0.48; mHtt clearance: 12; SF-1 act: 1; M1 antagonist: -0.35; D1 allo mod: -0.079

How did Cc1ccccc1OCc1nc(-c2ccc(NC(=O)c3ccco3)cc2)no1 do in these assays?
RORA act: 58*; M1 ag: -0.12; SF-1 act: 28; M1 antagonist: 0.45; D1 allo mod: 0.15

What do the screens show for `Fc1ccccc1CSc1nnc(-c2ccccc2)o1`?
RORA act: 41; M1 ag: -1.3; mHtt clearance: 3; SF-1 act: 58*; M1 antagonist: -0.048; D1 allo mod: -0.018

How did CCCCNc1cc(=O)n(C)c(=O)[nH]1 do in these assays?
RORA act: -4; M1 ag: 0.25; SF-1 act: -13; M1 antagonist: 0.73*

What do the screens show for `CCCCOC(=O)Nc1cccc(Cl)c1C`?
mHtt clearance: 27

What do the screens show for `CCCCC1(O)CC(C(F)(F)F)=NN1C(=O)COc1ccccc1` (centres undefined)?
mHtt clearance: -44

Results for COc1cccc(C(=O)SC2=NCCS2)c1 ?
RORA act: 1; M1 ag: 1.1; mHtt clearance: -239; SF-1 act: -15; M1 antagonist: -0.75; D1 allo mod: -0.26

What do the screens show for `Cc1nnc(NC(=O)C2COc3ccccc3O2)s1` (centres undefined)?
RORA act: 18; M1 ag: 0.065; SF-1 act: 52*; M1 antagonist: -0.0073; D1 allo mod: -0.5

How did COCCOC(=O)C(C#N)c1nc2ccccc2nc1N1CCCC1 (centres undefined) do in these assays?
RORA act: 20; M1 ag: -1.5; mHtt clearance: -7; SF-1 act: -19; M1 antagonist: -0.55; D1 allo mod: 3.2

What do the screens show for `COc1ccc(Nc2nccc3c2nnn3C)cc1`?
RORA act: 53*; M1 ag: 0.0059; mHtt clearance: -36; SF-1 act: 35; M1 antagonist: 1.6; D1 allo mod: -0.97

What do the screens show for `Cn1c(-n2c(CCN3C(=O)c4ccccc4C3=O)nc3ccccc3c2=O)nc2ccccc21`?
RORA act: 57*; M1 ag: -0.3; SF-1 act: 16; M1 antagonist: 0.23; D1 allo mod: 0.11

How did COC(=O)c1ccccc1NC(=O)c1cnn2c(C(F)F)cc(C3CC3)nc12 do in these assays?
RORA act: 9; M1 ag: -0.43; mHtt clearance: 76*; SF-1 act: -8; M1 antagonist: -0.056; D1 allo mod: 0.4

How did CCN(CC)CCNC(=O)c1c(C)oc2cc(Br)c(OC)cc12 do in these assays?
RORA act: 8; M1 ag: -0.34; SF-1 act: 8; M1 antagonist: -0.37; D1 allo mod: -1

How did O=C(Nc1nnc(Cc2ccccc2)s1)c1cccs1 do in these assays?
RORA act: 23; M1 ag: 0.3; mHtt clearance: 20; SF-1 act: 81*; M1 antagonist: -0.079; D1 allo mod: 0.041

How did Nc1ccc(-c2nc3ccccc3[nH]2)cc1 do in these assays?
RORA act: 38; M1 ag: 0.5; SF-1 act: 56*; M1 antagonist: 0.34; D1 allo mod: -3.5*

Results for O=C(Nc1cccc(F)c1)C1CCN(C(=O)c2ccccc2Cl)CC1 ?
mHtt clearance: 4

Results for O=C(Nc1ccc(N2CCN(C(=O)c3ccco3)CC2)c(Cl)c1)c1cc2ccccc2o1 ?
RORA act: -24; mHtt clearance: 19; SF-1 act: -11; D1 allo mod: -1.1

How did CCCn1c(-c2cccs2)nc2ccccc21 do in these assays?
RORA act: -1; M1 ag: 0.85; SF-1 act: 18; M1 antagonist: 0.71; D1 allo mod: -0.29

Results for COc1ccc(CNC(=O)c2ccc(NS(=O)(=O)c3c(C)noc3C)cc2)cc1 ?
RORA act: 4; M1 ag: -0.75; SF-1 act: 4; M1 antagonist: 0.38; D1 allo mod: 1.4

Results for COC(=O)c1ccc(CSc2nc3c(cnn3-c3ccc(Cl)cc3)c(=O)[nH]2)o1 ?
RORA act: -10; M1 ag: 1.7; SF-1 act: 12; M1 antagonist: 0.02; D1 allo mod: 1.5
